{"data": "Experimental data of several laboratories", "target": "Tyrosine-protein kinase ZAP-70 (ZAP70, Homo sapiens, UniProt P43403)", "Sequence (P43403 1-619, as in one of the studies)": "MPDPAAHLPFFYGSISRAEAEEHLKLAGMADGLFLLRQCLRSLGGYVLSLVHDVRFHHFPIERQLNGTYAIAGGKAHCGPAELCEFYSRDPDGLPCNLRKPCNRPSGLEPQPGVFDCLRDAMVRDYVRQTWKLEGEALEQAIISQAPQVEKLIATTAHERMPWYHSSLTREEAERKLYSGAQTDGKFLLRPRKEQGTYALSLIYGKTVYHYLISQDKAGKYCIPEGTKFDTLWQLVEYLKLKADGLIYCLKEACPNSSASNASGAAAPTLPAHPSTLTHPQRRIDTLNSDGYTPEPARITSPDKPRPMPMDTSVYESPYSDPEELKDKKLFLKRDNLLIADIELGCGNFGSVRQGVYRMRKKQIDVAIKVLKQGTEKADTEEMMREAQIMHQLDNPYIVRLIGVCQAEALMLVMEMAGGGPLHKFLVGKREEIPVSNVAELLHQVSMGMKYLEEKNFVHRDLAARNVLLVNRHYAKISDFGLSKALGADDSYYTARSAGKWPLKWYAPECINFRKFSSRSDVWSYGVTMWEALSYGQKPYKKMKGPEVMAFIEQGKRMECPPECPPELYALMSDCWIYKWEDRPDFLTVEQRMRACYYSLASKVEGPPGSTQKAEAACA", "note": "Compare with care: the assays were run in different laboratories."}
{"SMILES": "C[C@H]1CCN(c2nccc(-c3cnn4ncccc34)n2)C1", "assay": "binding", "setting": "1 µM", "remaining binding [%]": 73}
{"SMILES": "CN(C)c1ncnc(-c2ccc3nc(Nc4cc(CN5CCN(C(=O)CC(F)(F)F)CC5)ccn4)[nH]c3c2)c1Cl", "assay": "cell-free assay, competition with immobilised ligand", "setting": "1 µM", "remaining binding [%]": 100}
{"SMILES": "C[C@@H]1CN(c2ccc3ncc(-c4ccc5[nH]nc(C6CC6)c5c4)n3n2)C[C@H](C)O1", "assay": "binding, competition with immobilised ligand", "setting": "50 nM", "remaining binding [%]": 100}
{"SMILES": "c1cncc(-c2cccc(Nc3nccc(NC4CCCCC4)n3)c2)c1", "assay": "binding, competition with immobilised ligand", "setting": "10 µM", "remaining binding [%]": 91}
{"SMILES": "FC(F)(F)Oc1cccc(-c2cnc3ccc(-c4ccncc4)nn23)c1", "assay": "binding, competition with immobilised ligand", "setting": "5 µM", "remaining binding [%]": 69}
{"SMILES": "CNCc1ccccc1-c1csc([C@@H](C)Nc2nc(C)nc3cc(OC)c(OC)cc23)c1", "assay": "cell-free assay, competition with immobilised ligand", "setting": "1 µM", "remaining binding [%]": 87}
{"SMILES": "CNC(=O)[C@@H]1CC[C@@H](n2c(-c3ccc4cnccc4c3)nc3ccc(C(=O)NCc4cccc(C(N)=O)c4)cc32)C1", "assay": "binding, competition with immobilised ligand", "setting": "1 µM", "remaining binding [%]": 100}
{"SMILES": "CSc1cccnc1N1CCN(Cc2nc3ccccc3[nH]2)CC1", "assay": "cell-free assay, competition with immobilised ligand", "setting": "1 µM", "remaining binding [%]": 99}
{"SMILES": "CN(c1nccc(-c2cnn3ncccc23)n1)C1CC1", "assay": "binding", "setting": "1 µM", "remaining binding [%]": 100}
{"SMILES": "O=C(c1ccc(Nc2ncc(Cl)c(-c3cc4ccccc4s3)n2)cc1)N1CCC(N2CCCC2)CC1", "assay": "binding, competition with immobilised ligand", "setting": "1 µM", "remaining binding [%]": 10}
{"SMILES": "O=C(O)[C@H]1[C@H](Cn2nnc3ccccc3c2=O)CC[C@@H]1C(=O)c1ccc(OCCC2CCOCC2)cc1", "assay": "cell-free assay, competition with immobilised ligand", "setting": "1 µM", "remaining binding [%]": 100}
{"SMILES": "N#Cc1ccccc1CSc1nnc2c(n1)[nH]c1ccccc12", "assay": "binding, competition with immobilised ligand", "setting": "10 µM", "remaining binding [%]": 78}
{"SMILES": "O=C(c1ccc(Nc2nccc(-c3cc4ccccc4s3)n2)cc1)N1CCC(N2CCCC2)CC1", "assay": "binding, competition with immobilised ligand", "setting": "1 µM", "remaining binding [%]": 15}
{"SMILES": "O=C(NCc1ncc(C(F)(F)F)cc1Cl)c1ccc2c(c1)C1(CCS(=O)(=O)CC1)[C@@H](C1CC1)N2S(=O)(=O)c1ccc(F)cc1", "assay": "cell-free assay, competition with immobilised ligand", "setting": "1 µM", "remaining binding [%]": 72}
{"SMILES": "F[C@@H]1CCN(c2nccc(-c3cnn4ncccc34)n2)C1", "assay": "binding", "setting": "1 µM", "remaining binding [%]": 100}
{"SMILES": "CCOC(=O)c1cc2cc(-c3cc(C(=O)NCc4ccc(C(=O)O)cc4)nn3C)ccc2[nH]1", "assay": "cell-free assay, competition with immobilised ligand", "setting": "0.1 µM", "remaining binding [%]": 98}
{"SMILES": "CC(C)(C)c1ccc(-c2nc(CBr)nn2-c2cccc(O)c2)cc1", "assay": "cell-free assay, competition with immobilised ligand", "setting": "10 µM", "remaining binding [%]": 80}
{"SMILES": "O=C(NCC1CCOCC1)c1n[nH]cc1NC(=O)c1c(F)cccc1F", "assay": "binding, competition with immobilised ligand", "setting": "1 µM", "remaining binding [%]": 100}
{"SMILES": "N[C@H]1CCN(c2nccc(-c3cnn4ncccc34)n2)C1", "assay": "binding", "setting": "1 µM", "remaining binding [%]": 100}
{"SMILES": "COc1cnc(Nc2cccc(S(N)(=O)=O)c2)nc1N1CCN(c2ccccc2)CC1", "assay": "binding, competition with immobilised ligand", "setting": "1 µM", "remaining binding [%]": 84}
{"SMILES": "CN(CCCC(F)(F)F)c1nccc(-c2cnn3ncccc23)n1", "assay": "binding", "setting": "1 µM", "remaining binding [%]": 100}
{"SMILES": "Cc1cc(-n2nc(Cc3cc(F)cc(C(F)(F)F)c3)nc2C)ccc1C(N)=O", "assay": "cell-free assay, competition with immobilised ligand", "setting": "1 µM", "remaining binding [%]": 82}
{"SMILES": "c1cnn2ncc(-c3ccnc(N4CCC45COC5)n3)c2c1", "assay": "binding", "setting": "1 µM", "remaining binding [%]": 80}
{"SMILES": "O=C(NCCCN1CCOCC1)c1ccc(Nc2ncc(Cl)c(-c3ccc(Cl)s3)n2)cc1", "assay": "binding, competition with immobilised ligand", "setting": "1 µM", "remaining binding [%]": 88}
{"SMILES": "CS(=O)(=O)NCC[C@H](NC(=O)c1cncc2c1cnn2-c1ccc(F)cc1)c1ccnc(S(C)(=O)=O)c1", "assay": "cell-free assay, competition with immobilised ligand", "setting": "1 µM", "remaining binding [%]": 80}
{"SMILES": "CN(C)c1nccc(-c2cnc3ncccn23)n1", "assay": "binding", "setting": "1 µM", "remaining binding [%]": 90}
